According to PubChem BioAssay AID540339 (Broad Institute, 2011):
Calls of active or inactive are those of the source.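 Rule for the calls: active = compounds that lower cell viability signal with a fitted half-maximal concentration within ten times the top tested dose; inconclusive = flat curve inhibiting 30 to 70%, or an unreliable fit; inactive = the rest.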

Test system: MALME3 melanoma viability, CellTiter-Glo luminescence, 24 h
Assay: growth inhibition of MALME3 cells – cell-based, CellTiter-Glo, dry powder samples, orthogonal assay for MITF inhibitor project, dose response (AID 540339)
Settings: not given
In short: (§1)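 assay system = MALME3 melanoma cells | buffer or medium = IMDM without phenol red, with 10% FBS | doses = compound dose-response series delivered by pin transfer | incubation = 24 h compound treatment at 37 °C | technique = CellTiter-Glo luminescence reporting cellular ATP | evaluation = cell viability, lower luminescence indicating compound activity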

SMILES | AC50
O=C(COc1ccccc1)N/N=C/c1ccc([N+](=O)[O-])o1 | 19.1 µM
Cc1[nH]c2ccccc2c1C(=O)CCl | 31.8 µM
O=C(CNc1cccc2ccccc12)N/N=C/c1ccc([N+](=O)[O-])o1 | 20 µM
CCN1CCN(C2=C(NS(=O)(=O)c3ccc(Br)cc3)C(=O)c3ccccc3C2=O)CC1 | 17.7 µM
O=C(Nc1ccc(-c2nc3ncccc3o2)cc1)c1ccc([N+](=O)[O-])o1 | 14.5 µM
CC1=NNC(=O)/C1=C\c1cn(-c2ccccc2)nc1-c1ccc(F)cc1 | 36.5 µM
CN(C)CCCNC(=O)/C(=C\c1ccc(-c2ccc(Br)cc2)o1)NC(=O)c1ccccc1 | 17.4 µM
CC1(C)CC(NC(=O)c2ccc(Cl)c(S(=O)(=O)N(Cc3ccccc3)c3ccccc3)c2)CC(C)(C)N1 | 17.4 µM
CCN(CC)CCNC(=O)c1c(C)n(-c2ccccc2)c2cc(Br)c(OC)cc12 | 34.1 µM
O=C(Cn1ncc(Cl)c(Cl)c1=O)N1CCc2ccccc21 | 5.07 µM
CC1CN(C(=O)CCC(=O)NCCCN2CCC(Cc3ccccc3)CC2)c2cc(Cl)ccc2O1 (stereo unspecified) | 29.9 µM
Cc1nc2ccccc2n1/N=C/c1ccc([N+](=O)[O-])s1 | 10.3 µM
CC(C)C(CCNC1CCN(C)CC1)c1ccc(Cl)cc1 (stereo unspecified) | 4.04 µM
COc1cc2c(cc1OC)C(c1ccccc1)N(C(=O)CCl)CC2 (stereo unspecified) | 18 µM
CC1CCN(CC(CS(=O)(=O)c2ccc([N+](=O)[O-])cc2)N2CCC(C)CC2)CC1 (stereo unspecified) | 18.6 µM
N=c1n(CCN2CCCC2)c2ccccc2n1CC(O)c1ccc(Cl)c(Cl)c1 (stereo unspecified) | 18.6 µM
O=c1c(Cl)c2oc3ccccc3nc-2c2ccccc12 | 18.2 µM
CCN1c2ccccc2NC2N=C(OC)C(c3ccccc3)C21 (stereo unspecified) | 7.91 µM
O=C(Nc1ccc(N2CCN(C(=O)c3ccccc3)CC2)cc1)c1ccc([N+](=O)[O-])o1 | 16.7 µM
Cc1ccc(C(=O)N/N=C/c2ccc([N+](=O)[O-])s2)cc1 | 14.8 µM
Cc1ccc(C(C)C)c(OCc2nn(CC(=O)c3ccc(Cl)cc3)c3[n+]2CCCCC3)c1 | 23.1 µM
COc1ccc(S(=O)(=O)N(C(C)=O)c2ccc(OC(C)=O)c3ccccc23)cc1[N+](=O)[O-] | 4.21 µM
COc1cc(/C=N/NC(N)=O)c(Br)cc1OCC(=O)Nc1ccccc1C | 32.8 µM
C=CCNC1=C(Cl)C(=O)c2ccccc2C1=O | 8.93 µM
CCN1CCCC1CNC(=O)c1ccc2c(c1)NC(=O)/C(=C\c1ccc(C)cc1)S2 (stereo unspecified) | 20 µM

Test system: not listed separately
Assay: as above
Settings: MALME3 melanoma viability, CellTiter-Glo luminescence, 24 h; at 35 µM (top of the series)
In short: as §1

SMILES | activity change, negative = inhibition
CC1CCCCC1NC(=O)/C(C#N)=C/C=C/c1ccccc1[N+](=O)[O-] (stereo unspecified) | 2.17% (inactive)
